Measurements published in ChEMBL document CHEMBL1135910, “Beta-C-mannosides as selectin inhibitors” (J Med Chem, 2002).

Biological target: Alpha-1-acid glycoprotein 1 (Homo sapiens, UniProt P02763)
Assay: Ability to inhibit the binding of E-selectin to human recombinant AGP (alpha-1 acid glycoprotein) in a E-selectin assay
Outline: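 ELISA read-out. Soluble E-selectin binding to human recombinant AGP bearing five sLex per molecule. Compounds screened at 5 mM, with percent inhibition recorded.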

Sequence of Alpha-1-acid glycoprotein 1 (P02763 whole entry): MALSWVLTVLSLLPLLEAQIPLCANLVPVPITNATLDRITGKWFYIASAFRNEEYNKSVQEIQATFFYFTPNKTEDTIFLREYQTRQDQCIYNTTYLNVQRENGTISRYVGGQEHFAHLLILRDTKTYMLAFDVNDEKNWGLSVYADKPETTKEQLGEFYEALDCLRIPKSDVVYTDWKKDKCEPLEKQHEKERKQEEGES

SMILES | Inhibition | IC50
O=C(O)CC[C@H](NC(=O)CC1OC(CNC(=O)CC(=O)Nc2ccc(Cl)cc2Cl)C(O)C(O)C1O)C(=O)O (stereo not given in full) | 45% | 
Cc1ccc(COc2ccsc2C(=O)NCC2OC(CC(=O)N[C@@H](CCC(=O)O)C(=O)O)C(O)C(O)C2O)cc1 (stereo not given in full) | 42% | 
C[C@@H](NC(=O)c1ccccc1C(=O)NCC1OC(CC(=O)N[C@@H](CCC(=O)O)C(=O)O)C(O)C(O)C1O)c1ccccc1 (stereo not given in full) |  | 5 mM
CC(C)(C)c1ccc(COc2ccsc2C(=O)NCC2OC(CC(=O)N[C@@H](CCC(=O)O)C(=O)O)C(O)C(O)C2O)cc1 (stereo not given in full) | 43% | 
CC(=O)N[C@H]1[C@H]([C@H](O)[C@H](O)CO)O[C@@](O[C@H]2[C@@H](O)[C@@H](CO)O[C@@H](O[C@@H]([C@H](O[C@@H]3O[C@@H](C)[C@@H](O)[C@@H](O)[C@@H]3O)[C@H](C=O)NC(C)=O)[C@H](O)CO)[C@@H]2O)(C(=O)O)C[C@@H]1O [SIALYL LEWIS X] |  | 8 mM
